A short description of assay [1]: Ki value measured for the inhibition of copper dependent amine oxidase in bovine plasma. Type of assay: cell-free. In short, it runs like this:
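Bovine plasma amine oxidase, 36 µg/mL (0.2 µM), in 0.1 M phosphate buffer, pH 7.2. Benzylamine at 0.5, 2.5 and 5 mM, with no preincubation. Rate measured as benzaldehyde formed per minute at 37 °C. Apparent Ki taken from Dixon plots.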

Assay [2] in a line: Effect on placental diamine oxidase (0.1 uM) after 0 min of incubation at pH 7.2. More on the design: species or system Homo sapiens. As to conditions: read-out: I50. In short, it runs like this:
(§1)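 Purified human placental diamine oxidase at 0.1 µM in 0.1 M phosphate buffer, pH 7.2, at 37 °C. Inhibitor added at zero time. After preincubation, saturating 3 mM p-[(dimethylamino)methyl]benzylamine added. Product aldehyde followed at 250 nm (E = 10.400 M-1 cm-1). I50 is the concentration giving 50% loss of activity. Two experiments in duplicate.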

The nature of assay [3]: Effect on placental diamine oxidase (0.1 uM) after 30 min of incubation at pH 7.2. More on the design: species or system Homo sapiens. Particulars: read-out: I50. In short, it runs like this: as §1
Assay [4] in a line: Ki value measured for the inhibition of human placenta diamine oxidase. Summed up: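 Human placental diamine oxidase, 47 µg/mL (0.2 µM), in 0.1 M phosphate buffer, pH 7.2, with no preincubation. […] oxidation followed at 250 nm at 37 °C. Apparent Ki estimated from Dixon plots.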
The species entered for assay [5] is Rattus norvegicus. In words: Brain mitochondrial activity measured at 0 min of incubation at 1 uM concentration. Type of assay: functional. In short, it runs like this: (§2)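 Rat brain mitochondria isolated by differential centrifugation of homogenates in 0.25 M sucrose, pH 7.4, then suspended in 0.1 M phosphate buffer, pH 7.2, at 37 °C. Inhibitor added at zero time, then saturating 1 mM kynuramine added after the incubation period. MAO activity read fluorimetrically. Percent inhibition reported from three experiments in duplicate.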

The species entered for assay [6] is Rattus norvegicus. The experiment in a line: Brain mitochondrial activity measured at 0 min of incubation at 10 uM concentration. Type of assay: functional. In short, it runs like this: as §2
Assay [7] is filed under the species Rattus norvegicus. In words: Brain mitochondrial activity measured at 0 min of incubation at 100 uM concentration. Type of assay: functional. In short, it runs like this:
as §2

Assay [8] is filed under the species Rattus norvegicus. The experiment in a line: Brain mitochondrial activity measured at 120 min of incubation at 1 uM concentration. Type of assay: functional. In short, it runs like this: as §2
For assay [9], the species on record is Rattus norvegicus. In words: Brain mitochondrial activity measured at 120 min of incubation at 10 uM concentration. Type of assay: functional. In short, it runs like this:
as §2

Assay [10] is filed under the species Rattus norvegicus. The experiment in a line: Brain mitochondrial activity measured at 120 min of incubation at 100 uM concentration. Type of assay: functional. Summed up: as §2
Assay [11] in a line: Effect on plasma amine oxidase (0.1 uM) after 15 min of incubation at pH 7.2. Type of assay: cell-free. As to conditions: 0.25 h, read-out: I50. In short, it runs like this: (§3)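 Purified bovine plasma amine oxidase at 0.1 µM in 0.1 M phosphate buffer, pH 7.2, at 37 °C. Inhibitor added at zero time and preincubated. Saturating 3 mM benzylamine then added and benzaldehyde formation read at 250 nm (E = 12.500 M-1 cm-1). I50 is the concentration halving activity. Two experiments in duplicate.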

Assay [12] is described as follows: Effect on plasma amine oxidase (0.1 uM) after 30 min of incubation at pH 7.2. Type of assay: cell-free. As to conditions: 0.5 h, read-out: I50. In short, it runs like this:
as §3

Assay [13] is described as follows: Effect on plasma amine oxidase (0.1 uM) after 0 min of incubation at pH 7.2. Type of assay: cell-free. Particulars: 0 h, read-out: I50. In short, it runs like this:
as §3

Assay [14] can be described thus: Effect on plasma amine oxidase (0.1 uM) after 60 min of incubation at pH 7.2. Type of assay: cell-free. As to conditions: 1 h, read-out: I50. In short, it runs like this: as §3

Structures are written as SMILES.

Usually Ki stands for the equilibrium dissociation constant of an inhibitor or competing ligand from its target. Broadly, the Inhibition is the percentage by which the read-out fell short of the control. A lower Inhibition goes with a response near the control. As to `NNC(=O)c1ccccc1-n1cccc1`, the inhibition constant Ki in assay [1] amounted to 300 µM; in assay [4], 250 µM. The IC50 in assay [2] and in [3] was 100 µM in each case. Further, the Inhibition is given as 0% in the assay filed under Rattus norvegicus [5]; 0% in the assay filed under Rattus norvegicus [6]; 0% in the assay listed under Rattus norvegicus [7]; 3% in the assay listed under Rattus norvegicus [8]; 5% in the assay filed under Rattus norvegicus [9]; 6% in the assay listed under Rattus norvegicus [10].
`NNC(=O)Cc1ccc(-n2cccc2)cc1`: the inhibition constant Ki in assay [1] amounted to 0.5 µM; in [4] it was 10 µM. Besides, the IC50 in [2] and in [3] was 10 µM each time. Besides, the Inhibition is on record as 0% in the assay listed under Rattus norvegicus [5]; 0% in the assay filed under Rattus norvegicus [6]; 6% in the assay filed under Rattus norvegicus [7]; 2% in the assay filed under Rattus norvegicus [8]; 4% in the assay listed under Rattus norvegicus [9]; 9% in the assay filed under Rattus norvegicus [10].
Compound `Cc1ccc(C)n1-c1ccc(CC(=O)NN)cc1` gave an inhibition constant (Ki) in assay [1] of 10 µM. Also, the IC50 in assay [2] was 100 µM; in assay [3], 50 µM. Besides, the Inhibition in the assay filed under Rattus norvegicus [5] turned out to be 0%; in the assay filed under Rattus norvegicus [6], 0%; in the assay listed under Rattus norvegicus [7], 2%; in the assay listed under Rattus norvegicus [8], 0%; in the assay listed under Rattus norvegicus [9], 0%; in the assay filed under Rattus norvegicus [10], 3%.
Turning to `CC(C)=NNC(=O)Cc1ccc(-n2cccc2)cc1`, the figures for the inhibition constant (Ki) in [1] and in [4] were 0.8 µM and 10 µM, respectively. For the same compound, the values for the IC50 in [2] and in [3] were 50 µM and 10 µM, respectively. Besides, the Inhibition is listed as 0% in the assay filed under Rattus norvegicus [5]; 0% in the assay listed under Rattus norvegicus [6]; 0% in the assay listed under Rattus norvegicus [7]; 12% in the assay listed under Rattus norvegicus [8]; 12% in the assay filed under Rattus norvegicus [9]; 18% in the assay filed under Rattus norvegicus [10].
`NNC(=O)c1cccc(-n2cccc2)c1`: the values for the inhibition constant (Ki) in [1] and in assay [4] were 85 µM and 110 µM, respectively. In addition, the IC50 in assay [2] and in assay [3] was 100 µM each time. The Inhibition in the assay listed under Rattus norvegicus [5] is listed as 0%; in the assay listed under Rattus norvegicus [6], 0%; in the assay listed under Rattus norvegicus [7], 0%; in the assay listed under Rattus norvegicus [8] it was 0%; in the assay listed under Rattus norvegicus [9], 5%; in the assay filed under Rattus norvegicus [10] it was 8%.
Consider `NNC(=O)c1ccc(-n2cccc2)cc1`, for which the inhibitory constant (Ki) in assay [1] turned out to be 80 µM; in [4], 100 µM. The IC50 in [2] stood at 200 µM; in [3] it was 50 µM. The Inhibition in the assay filed under Rattus norvegicus [5] came to 0%; in the assay filed under Rattus norvegicus [6], 0%; in the assay listed under Rattus norvegicus [7], 0%; in the assay filed under Rattus norvegicus [8], 2%; in the assay filed under Rattus norvegicus [9], 16%; in the assay listed under Rattus norvegicus [10] it was 18%.
On to `NNC(=O)Cc1cccc(-n2cccc2)c1`, for which the results for the Ki in [1] and in [4] were 0.7 µM and 100 µM, respectively. The results for the IC50 in [2] and in [3] were 50 µM and 10 µM, respectively. Further, the Inhibition in the assay listed under Rattus norvegicus [5] stood at 0%; in the assay filed under Rattus norvegicus [6], 2%; in the assay listed under Rattus norvegicus [7], 3%; in the assay filed under Rattus norvegicus [8], 0%; in the assay listed under Rattus norvegicus [9], 3%; in the assay listed under Rattus norvegicus [10], 15%.
Regarding `NNC(=O)c1ccncc1` [ISONIAZID], the IC50 in assay [11] came to 10 µM; in [12], 10 µM; in assay [13], 100 µM; in assay [14], 5 µM. In addition, the Inhibition was determined as 12% in the assay listed under Rattus norvegicus [5]; 14% in the assay filed under Rattus norvegicus [6]; 19% in the assay filed under Rattus norvegicus [7]; 16% in the assay filed under Rattus norvegicus [8]; 16% in the assay filed under Rattus norvegicus [9]; 22% in the assay filed under Rattus norvegicus [10].

The values are drawn from ChEMBL document CHEMBL1124086, “Inhibition of copper-dependent amine oxidases by some hydrazides of pyrrol-1-ylbenzoic and pyrrol-1-ylphenylacetic acids” (J Med Chem, 1988).
